Bioassay records deposited in PubChem by Broad Institute.
E-selectin induc: induces E-selectin expression in human endothelial cells; HUVEC E-selectin immunofluorescence imaging; normalized: neutral wells 0, TNF-alpha wells 100; activation, % at 7.58 µM; 260,000 compounds, 0.37% hits; AID 686992;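 active = mean E-selectin-positive cell signal at least 10% of the positive control, reached in at least 60% of replicates, without over 20% cell loss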
Target sequence (P16581 whole entry, looked up): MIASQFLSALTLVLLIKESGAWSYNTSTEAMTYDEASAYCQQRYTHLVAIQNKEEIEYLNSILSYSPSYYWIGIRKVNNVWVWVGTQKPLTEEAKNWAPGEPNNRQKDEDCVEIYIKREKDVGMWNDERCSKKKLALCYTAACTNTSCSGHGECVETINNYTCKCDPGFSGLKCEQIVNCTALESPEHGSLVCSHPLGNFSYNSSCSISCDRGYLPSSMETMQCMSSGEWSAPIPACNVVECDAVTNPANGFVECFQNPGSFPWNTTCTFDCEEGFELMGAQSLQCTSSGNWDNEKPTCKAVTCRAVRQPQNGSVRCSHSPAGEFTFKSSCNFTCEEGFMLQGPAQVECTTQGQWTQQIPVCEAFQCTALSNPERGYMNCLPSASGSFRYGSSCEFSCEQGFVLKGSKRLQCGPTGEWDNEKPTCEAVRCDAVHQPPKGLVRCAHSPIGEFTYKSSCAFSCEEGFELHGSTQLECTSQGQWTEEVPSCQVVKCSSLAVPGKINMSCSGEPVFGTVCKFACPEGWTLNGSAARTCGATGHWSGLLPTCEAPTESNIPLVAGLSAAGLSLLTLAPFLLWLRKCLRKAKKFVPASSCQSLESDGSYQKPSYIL
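assay system = HUVEC, human umbilical vein endothelial cells | input = 3,000 HUVEC seeded per well | medium = EGM-2 growth medium on 0.1% gelatin-coated wells | dosing = one compound dose added by pin transfer | signal = immunofluorescence imaging | read-out basis = % PE-positive cells | control set = TNF-alpha, DMSO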
SIRT5 inh: inhibitors of human sirtuin-5 desuccinylase | Q9NXA8 | Purified SirT5, succinyl-peptide AMC, trypsin-coupled fluorescence | inhibition, % at 15 µM | 330,000 compounds, 1.1% hits | AID 652115; in the data active = inhibition above about 15%
DENV2 CPE rescue: inhibitors of DENV2 cytopathic effect; DENV2-infected cells, cytopathic effect rescue, plate reader; CPE inhibition, % at 9.99 µM; 350,000 compounds, 1.7% hits; in the data active = CPE inhibition above about 20%, passing the limit was not always enough; tested in BHK-21 cells
Of the large screens only hits and unclear results are named; the others gave an inactive call. A selection: hits, their analogues and other compounds. The true share with any hit is near 2.8%.

C[C@@H]1CCCCO[C@@H](CN(C)S(=O)(=O)c2cn(C)cn2)[C@H](C)CN([C@@H](C)CO)C(=O)c2cc(NS(=O)(=O)c3cn(C)cn3)ccc2O1	none
C[C@H]1CN([C@@H](C)CO)C(=O)c2cccc(NC(=O)C3CC3)c2O[C@H]1CN(C)C(=O)Nc1ccccc1	none
O=C(N[C@H]1CC[C@@H](CCNC(=O)C2CCCC2)O[C@H]1CO)c1ccccn1	DENV2 CPE rescue 44
C[C@@H]1CN([C@H](C)CO)C(=O)c2cc(-c3cncnc3)cnc2O[C@H]1CN(C)C(=O)c1cccc(F)c1	none
CCOC(=O)C1(CCCc2ccccc2)CCN(C(=O)CSC)CC1	none
C[C@@H]1CCCCO[C@@H](CN(C)C(=O)Cc2ccccc2)[C@H](C)CN([C@H](C)CO)C(=O)c2cc(NS(=O)(=O)c3cccs3)ccc2O1	DENV2 CPE rescue 61
O=C(c1ccccc1F)N1CC2(C1)[C@@H](c1ccccc1)[C@H](CO)N2CC1CC1	DENV2 CPE rescue 30
CCNC(=O)[C@@H]1[C@@H](CO)[C@@H]2Cn3c(ccc(C4=CCCC4)c3=O)[C@@H]2N1C(=O)C1CC1	none
C[C@H](CO)N1C[C@H](C)[C@@H](CN(C)C(=O)Nc2ccc(C(F)(F)F)cc2)Oc2ccc(NC(=O)Cc3cn(C)c4ccccc34)cc2CC1=O	E-selectin induc 34.4
COCC(=O)N(C)C[C@H]1Oc2cc(C#CC3CCCC3)ccc2S(=O)(=O)N([C@@H](C)CO)C[C@@H]1C	none (no result: SIRT5 inh, DENV2 CPE rescue)
C[C@H](CO)N1C[C@H](C)[C@H](CN(C)Cc2cccc3c2OCCCO3)OCc2ccccc2-c2c(n(C)c3ccccc23)C1=O	none
C[C@@H]1CCCCO[C@H](CN(C)C(=O)CCCN(C)C)[C@@H](C)CN([C@@H](C)CO)C(=O)c2cc(NC(=O)c3ccccc3)ccc2O1	none (no result: SIRT5 inh, DENV2 CPE rescue)
C[C@@H]1CCCCO[C@H](CN(C)S(=O)(=O)c2ccc(F)cc2)[C@@H](C)CN([C@H](C)CO)C(=O)c2cc(NC(=O)C3CCCCC3)ccc2O1	none
CC(C)(C)c1ccc(S(=O)(=O)NC(=O)C2(C)CCN2C(=O)C2CCCCC2)cc1 (stereo unspecified)	SIRT5 inh 19.2
C[C@H]1CN([C@@H](C)CO)C(=O)c2ccccc2-c2ccccc2CO[C@H]1CN(C)Cc1cccc(F)c1	none
Cc1noc(C)c1S(=O)(=O)N(C)C[C@@H]1OCCCC[C@@H](C)Oc2ccc(NC(=O)Nc3ccccc3)cc2C(=O)N([C@@H](C)CO)C[C@H]1C	none
O=C(C[C@@H]1CC[C@H]2[C@@H](COC[C@H](O)CN2CC2CCOCC2)O1)N1CCOCC1	none
CC(=C/c1ccccc1)/C=N/NC(=O)c1cccs1	DENV2 CPE rescue inconclusive (no result: E-selectin induc)
COC(=O)CSc1nc(C)c(C(=O)Nc2ccccc2C)c(-c2ccc(Cl)cc2)c1C#N	none (no result: SIRT5 inh, DENV2 CPE rescue)
C[C@H](CO)N1C[C@H](C)[C@@H](CN(C)C(=O)C2CC2)Oc2ncc(C3=CCCC3)cc2C1=O	none (no result: SIRT5 inh, DENV2 CPE rescue)
C[C@@H]1CN([C@@H](C)CO)C(=O)c2cc(NS(C)(=O)=O)ccc2O[C@H]1CN(C)C(=O)Nc1ccccc1	none
CCCN1[C@H](C(=O)OC)[C@@H](CO)[C@@H]2Cn3c(ccc(-c4ccc(F)cc4)c3=O)[C@@H]21	none
CN1C[C@@H]2[C@H](c3ccccc31)[C@H](CO)N2C(=O)c1ccccn1	none
C[C@@]12C(=O)N(c3ccc(F)cc3)C(=O)N1[C@@H]1c3ccccc3OC[C@@H]1[C@H]2c1ccccc1	DENV2 CPE rescue 21 (no result: E-selectin induc, SIRT5 inh)
O=C(Nc1ccc(S(=O)(=O)Nc2nccs2)cc1)c1cccc(F)c1	SIRT5 inh 32
C[C@H](CO)N1C[C@H](C)[C@H](CN(C)S(=O)(=O)c2ccccc2)OCCCC[C@H](C)Oc2ccc(NC(=O)Nc3ccccc3)cc2C1=O	none (no result: E-selectin induc)
C[C@H](O)C#Cc1ccc2c(c1)O[C@H](CN(C)C(=O)C1CC1)[C@@H](C)CN([C@@H](C)CO)S2(=O)=O	DENV2 CPE rescue 56.6
COc1ccc(S(=O)(=O)Nc2ccc3c(c2)C(=O)N([C@@H](C)CO)C[C@H](C)[C@@H](CN(C)Cc2ccc(Oc4ccccc4)cc2)O3)cc1	SIRT5 inh 25
C[C@H](CO)N1C[C@H](C)[C@H](CN(C)S(=O)(=O)c2ccc(C#N)cc2)Oc2ncc(C#CCN(C)C)cc2C1=O	none
O=C(N[C@H]1CC[C@H](CC(=O)N2CCCCC2)O[C@@H]1CO)c1ccccn1	DENV2 CPE rescue 28
CCOC(=O)c1c(NC(=O)CC2SC(N)=NC2=O)sc(C)c1C (stereo unspecified)	none
COc1cc(NC(=O)Cc2ccccc2)c(C(=O)O)cc1OC	none (no result: E-selectin induc)
Cc1noc(C)c1NC(=O)Nc1ccc2c(c1)C(=O)N([C@@H](C)CO)C[C@@H](C)[C@@H](CN(C)C(=O)Nc1ccc(C(F)(F)F)cc1)OCCCC[C@@H](C)O2	none
C[C@@H]1CN([C@@H](C)CO)C(=O)Cc2cc(NC(=O)CCC(F)(F)F)ccc2O[C@H]1CN(C)C(=O)Nc1cccc2ccccc12	none (no result: SIRT5 inh, DENV2 CPE rescue)
C[C@@H]1CN([C@H](C)CO)C(=O)CCCn2nncc2CO[C@@H]1CN(C)C(=O)CCCN(C)C	none
C[C@H](CO)N1C[C@H](C)[C@H](CN(C)C(=O)c2ccccc2)OCCCC[C@H](C)Oc2ccc(NS(=O)(=O)c3ccc(F)cc3)cc2C1=O	none
CC(C)C#Cc1ccc2c(c1)O[C@H](CN(C)S(=O)(=O)c1cn(C)cn1)[C@H](C)CN([C@H](C)CO)S2(=O)=O	none
C[C@@H]1CN([C@@H](C)CO)C(=O)Cc2cc(NS(=O)(=O)c3ccc(Cl)cc3)ccc2O[C@H]1CN(C)Cc1ccc(Oc2ccccc2)cc1	SIRT5 inh 24
C[C@@H]1CN([C@@H](C)CO)S(=O)(=O)c2ccc(C#Cc3ccccc3)cc2O[C@H]1CN(C)C(=O)C1CC1	SIRT5 inh 20.1
CCCNC(=O)N1[C@H](CO)[C@@H](c2ccccc2-c2cccc(C)c2)[C@@H]1C#N	none
CC(C)NC(=O)Nc1ccc2c(c1)C(=O)N([C@H](C)CO)C[C@H](C)[C@@H](CN(C)Cc1ccc(Cl)c(Cl)c1)O2	SIRT5 inh 24.3
COc1ccccc1NC(=O)N[C@H]1C=C[C@@H](CC(=O)N[C@H](C)c2ccccc2)O[C@H]1CO	none
O=C(C[C@@H]1CC[C@@H]2[C@H](COC[C@@H](O)CN2Cc2ccc(Oc3ccccc3)cc2)O1)N1CCCCC1	DENV2 CPE rescue 24
COCC(=O)Nc1ccc2c(c1)OC[C@H](C)N(CC1CCCCC1)C[C@@H](C)[C@@H](OC)CN(C)C2=O	none
C[C@@H]1CN([C@@H](C)CO)C(=O)c2cc(NC(=O)CCCN(C)C)ccc2O[C@@H](C)CCCCO[C@H]1CN(C)S(=O)(=O)c1ccccc1	none
N#CCCn1cc(C(=O)CN2C(=O)NC3(CCCCCC3)C2=O)c2ccccc21	none (no result: E-selectin induc)
O=C(Nc1ccccc1C(=O)N1CCOCC1)c1cc2ccccc2o1	SIRT5 inh 30 (no result: E-selectin induc)
CO[C@@H]1CC[C@H]2CCOc3c(C#N)cccc3C(=O)N(C)C[C@@H](OC)[C@@H](C)C(=O)N(C)C[C@H]1O2	none
